According to ChEMBL document CHEMBL1806484, “Design, synthesis and biological evaluation of tyrosine-based hydroxamic acid analogs as novel histone deacetylases (HDACs) inhibitors” (Bioorg Med Chem, 2011):

Legend:
Histone deacetylase 8 = molecular target: T1, Histone deacetylase 8 (Homo sapiens, UniProt Q9BY41); assay: Inhibition of HDAC8 using fluorogenic Boc-Lys (acetyl)-AMC as substrate after 30 mins by fluorescence assay
T1 sequence (Q9BY41 whole entry): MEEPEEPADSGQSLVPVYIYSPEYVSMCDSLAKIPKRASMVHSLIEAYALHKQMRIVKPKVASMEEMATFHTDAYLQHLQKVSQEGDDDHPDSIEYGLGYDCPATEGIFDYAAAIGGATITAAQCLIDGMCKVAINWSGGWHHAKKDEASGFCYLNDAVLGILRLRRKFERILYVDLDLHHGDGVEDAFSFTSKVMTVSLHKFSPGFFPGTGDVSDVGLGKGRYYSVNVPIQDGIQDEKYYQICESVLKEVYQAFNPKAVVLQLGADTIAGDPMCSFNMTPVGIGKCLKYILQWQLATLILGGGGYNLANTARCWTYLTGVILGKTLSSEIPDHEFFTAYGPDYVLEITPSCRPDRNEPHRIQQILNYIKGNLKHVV
Summary of the method: (§1)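 Enzyme (HeLa nuclear extract or HDAC8, the latter expressed and purified in-house) preincubated 5 min with graded compound concentrations. Substrate added and run for 30 min at 37 °C, then stopped with a trypsin/TSA developer for 20 min at 37 °C. Fluorescence read at ex 390/em 460 nm. Inhibition was taken relative to control wells, IC50 by regression. Mean ± SD of ≥3 determinations.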

MDA-MB-231 = assay: Antiproliferative activity against human MDA-MB-231 cells after 48 hrs by MTT assay; assay type: functional, cell-based; details: MDA-MB-231, 48 h
A549 = assay: Antiproliferative activity against human A549 cells after 48 hrs by MTT assay; assay type: functional, cell-based; details: A549, 48 h
HCT-116 = assay: Antiproliferative activity against human HCT116 cells after 48 hrs by MTT assay; assay type: functional, cell-based; details: HCT-116, 48 h
Histone deacetylase = assay: Inhibition of HDAC in human HeLa cell nuclear extract using fluorogenic Boc-Lys (acetyl)-AMC as substrate after 30 mins fluorescence assay; assay type: protein assay; summary of the method: as §1

Row | IC50 (Histone deacetylase 8) [nM] | IC50 (MDA-MB-231) [nM] | IC50 (A549) [nM] | IC50 (HCT-116) [nM] | IC50 (Histone deacetylase) [nM] | Structure (SMILES)
1 | 467 | – | – | – | – | N[C@@H](Cc1ccc(OCC(=O)NO)cc1)C(=O)Nc1ccccc1
2 | 120 | – | – | – | – | COc1ccc(NC(=O)[C@H](Cc2ccc(OCC(=O)NO)cc2)NC(=O)OCc2ccccc2)cc1
3 | 90 | 6590 | 54600 | 6240 | 889 | COc1ccc(NC(=O)[C@H](Cc2ccc(OCC(=O)NO)cc2)NC(=O)CCc2ccccc2)cc1
4 | 63 | 22300 | > 100000 | > 100000 | 1230 | COc1ccc(NC(=O)[C@H](Cc2ccc(OCC(=O)NO)cc2)NC(=O)Cc2ccccc2)cc1
5 | 86 | 14300 | 97200 | 57300 | 1320 | COc1ccc(NC(=O)[C@H](Cc2ccc(OCC(=O)NO)cc2)NC(=O)CCCc2ccccc2)cc1
6 | 922 | – | – | – | – | COc1ccc(NC(=O)[C@H](Cc2ccc(OCC(=O)NO)cc2)NCCCc2ccccc2)cc1
7 | 1180 | – | – | – | – | COc1ccc(NC(=O)[C@H](Cc2ccc(OCC(=O)NO)cc2)NCc2ccccc2)cc1
8 | 197 | – | – | – | – | O=C(COc1ccc(C[C@H](NC(=O)OCc2ccccc2)C(=O)Nc2ccccc2)cc1)NO
9 | 227 | – | – | – | – | CC(C)(C)OC(=O)N[C@@H](Cc1ccc(OCC(=O)NO)cc1)C(=O)Nc1ccccc1
10 | 87 | 2980 | 24000 | 1530 | 358 | COc1ccc(NC(=O)[C@H](Cc2ccc(OCC(=O)NO)cc2)NC(=O)c2ccccc2)cc1
11 | 213 | – | – | – | – | O=C(COc1ccc(C[C@H](NC(=O)OCc2ccccc2)C(=O)Nc2cccc(Cl)c2)cc1)NO
12 | 151 | – | – | – | – | O=C(COc1ccc(C[C@H](NC(=O)CCc2ccccc2)C(=O)Nc2ccccc2)cc1)NO
13 | 660 | – | – | – | – | COc1ccc(NC(=O)[C@H](Cc2ccc(OCC(=O)NO)cc2)NCCc2ccccc2)cc1
